Tested on: FOPFlash reporter
Experiment: Wnt reporter assay, FOPFlash negative control
Assay type: cell-based
Settings: 293T cells, 50 mM LiCl, 24 h, luciferase
Method in brief: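 293T cells transfected with the FOPFlash plasmid, whose TCF/LEF binding sites are mutated. This plasmid served as a negative control for the TOPFlash reporter, which carries eight TCF/LEF binding-site repeats. Wnt signalling was activated with the GSK3beta inhibitor LiCl. Cells were exposed to increasing concentrations of test compound, and reporter activity was then measured.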

CCOC(=O)c1ccc(NS(=O)(=O)c2ccc(Br)cc2)cc1 [Compound 17]
Effect on activity of FOP reporter: failed to prevent

Reference: publication PMC6466550 (ACS Medicinal Chemistry Letters, 2019)
